Experimental data: publication PMC8355823 (Toxicology Reports, 2021)
Read-outs that look alike come from different tables or passages of the source.

How the values were obtained:
ES-D3 embryoid bodies [1] = assay: Embryoid body; type: cell-based, murine; conditions: Mus musculus, read-out: EB area (EC50); day 7
In short: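 Differentiation run without LIF. Hanging drops kept 3 days, then EBs moved to exposure medium for 2 days, then placed singly in 24-well plates with exposure medium. On differentiation day 7, each EB was imaged by bright field at 4x and its border traced to give area. Mean area of 24 EBs per condition was used. EC50 taken from an exponential concentration-response fit with 90% BMCL-BMCU.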

ES-D3 embryoid bodies [2] = assay: Total protein measurements of EBs; type: cell-based, murine; conditions: Mus musculus, 168 h, read-out: Protein level (EC50); day 7
In short: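 Differentiation run without LIF. Hanging drops kept 3 days, then exposure to test compound during EB culture. On differentiation day 7, 24 EBs per condition were pooled, dissociated at 37 °C for 3 min, washed in PBS and permeabilised in 1% Triton X-100 for 5 min. Protein measured by Micro BCA in triplicate. EC50 taken from an exponential concentration-response fit with 90% BMCL-BMCU.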

ES-D3 cells = assay: Cell viability assay; type: cell-based, murine; conditions: Mus musculus, 120 h, read-out: Viability (IC50)
In short: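 ES-D3 cells plated at 500/well in LIF-containing medium and settled 2 h at 37 °C, 5% CO2. Exposed in six replicates to test compound, 0.25% DMSO vehicle, or penicillin G and 5-fluorouracil controls. Medium renewed at the same final concentrations after 3 days, then 2 more days. CellTiter-Blue added for 2 h; fluorescence read at 544/590 nm and expressed as % of DMSO. n = 3 experiments. IC50 taken from an exponential concentration-response fit with 90% BMCL-BMCU.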

ES-D3 embryoid bodies [3] = assay: Gene expression analysis; type: cell-based, murine; conditions: after 24 h exposure, day 4
In short: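 EBs differentiated to day 4 with 24 h exposure to test compound or 0.25% DMSO. 7–8 EB samples from two independent experiments. RNA isolated with a DNase step; quality accepted at 260/280 of 1.9–2.2 and RIN >8.2. TaqMan real-time PCR: 95 °C for 20 s, then 40 cycles of 95 °C 3 s and 60 °C 30 s. Values by ΔΔCt against mean Hprt1/Gusb/Polr2a. One-way ANOVA with Sidak test (p < 0.05) versus control.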

rats = conditions: cited from earlier work
zebrafish = conditions: cited from earlier work
rabbits = conditions: cited from earlier work

Structure (SMILES) | EC50 (ES-D3 embryoid bodies [1]) | EC50 (ES-D3 embryoid bodies [2]) | IC50 (ES-D3 cells) | Myh6 gene expression (late cardiomyocyte differentiation marker) (ES-D3 embryoid bodies [3]) | Fetotoxicity and teratogenicity (rats; rats) | Cardiac-related developmental defects (zebrafish; zebrafish model) | Cardiac effects (zebrafish; zebrafish) | Fetotoxicity and teratogenicity (rabbits) | Cardiac-related developmental defects (zebrafish; zebrafish) | Degenerated neurons in the cerebellum of the offspring (rats; exposure of pregnant rats) | Numbers of Purkinje cells in the offspring (rats; exposure of pregnant rats) | Psychobiological development (rats; neonatal rats, dams exposed to 1 mg/kg per os) | Acetylcholine esterase (AChE) (rats; neonatal rats) | Muscarinic receptors (rats; neonatal rats) | Malformations (rats; rats, maternally toxic doses of 25 mg/kg per day)
O=P(Oc1ccccc1)(Oc1ccccc1)Oc1ccccc1 [Triphenyl phosphate, triphenyl phosphate] | 120 µM | 108 µM | 61.4 µM | not expressed yet | neither fetotoxic nor teratogenic | impaired cardiac looping and function | impairments in cardiac looping and function defects | – | – | – | – | – | – | – | –
CCOC(=O)CC(SP(=S)(OC)OC)C(=O)OCC (stereo not shown) [Malathion, malathion] | 72 µM | 80.2 µM | 49.4 µM | – | – | – | – | neither fetotoxic nor teratogenic | bradycardia and a reduced heart rate | – | – | – | – | – | –
CCOP(=S)(OCC)Oc1nc(Cl)c(Cl)cc1Cl [Chlorpyrifos] | 139 µM | 92 µM | 85.7 µM | – | – | – | – | – | pericardial oedema | increased degenerated neurons | reduced numbers of Purkinje cells | delay in psychobiological development | reductions | dose-dependent decrease | multiple malformations
